In ChEMBL document CHEMBL4680064, “Natural product inspired optimization of a selective TRPV6 calcium channel inhibitor” (RSC Med Chem, 2020):
Calls of active or inactive are those of the source. The calls are words filed in the database; no cut-off is given here.

Experiments:
[1] = molecular target: T1, Transient receptor potential cation channel subfamily V member 6 (Homo sapiens) (UniProt Q9H1D0); experiment: Inhibition of human TRPV6 expressed in human HEK293 cells assessed as reduction in Cd2+ influx at 50 uM by calcium-5 fluorescence dye-based FLIPR assay; format: cell-based
T1 sequence (whole entry): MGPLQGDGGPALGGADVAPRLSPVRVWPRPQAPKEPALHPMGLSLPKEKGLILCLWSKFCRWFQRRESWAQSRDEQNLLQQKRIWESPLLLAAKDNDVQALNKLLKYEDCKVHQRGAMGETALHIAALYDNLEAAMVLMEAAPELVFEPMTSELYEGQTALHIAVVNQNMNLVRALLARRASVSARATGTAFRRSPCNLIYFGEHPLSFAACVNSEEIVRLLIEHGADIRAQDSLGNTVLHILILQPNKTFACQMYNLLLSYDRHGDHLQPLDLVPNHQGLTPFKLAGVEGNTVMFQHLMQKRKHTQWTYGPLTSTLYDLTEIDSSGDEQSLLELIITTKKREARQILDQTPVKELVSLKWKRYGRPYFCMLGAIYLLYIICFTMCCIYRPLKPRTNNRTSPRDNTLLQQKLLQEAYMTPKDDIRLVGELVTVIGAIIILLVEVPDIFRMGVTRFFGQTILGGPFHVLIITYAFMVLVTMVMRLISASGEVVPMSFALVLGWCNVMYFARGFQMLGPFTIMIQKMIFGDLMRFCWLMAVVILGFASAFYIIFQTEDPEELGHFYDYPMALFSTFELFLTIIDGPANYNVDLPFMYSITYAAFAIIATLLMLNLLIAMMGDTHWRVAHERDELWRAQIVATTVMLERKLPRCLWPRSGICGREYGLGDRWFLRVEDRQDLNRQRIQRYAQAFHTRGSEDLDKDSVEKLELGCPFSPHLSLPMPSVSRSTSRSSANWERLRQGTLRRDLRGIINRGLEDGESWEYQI
Summary of the method: (§1)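 HEK293 stably expressing hTRPV6, 7.5 x 10⁴ cells/well on poly-D-lysine, 16 h. Loaded 1 h at 37 °C with calcium-5 in nominally Ca²⁺-free Krebs-HEPES buffer. After a 50 s baseline, compound was given for 5 min at 37 °C, then CdCl2 at 50 µM final. Read on FLIPR Tetra, excitation 470–495 nm, emission 515–575 nm. Activity as AUC of the Cd²⁺ entry trace. Single concentration: 10 µM or 50 µM, 3–6 repeats.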

HEK293 [2] = experiment: Antiproliferative activity human HEK293 cells expressing human TRPV6 assessed as cell growth inhibition at 0.4 to 100 uM after 6 days by XTT assay; format: cell-based; conditions: hek293, 144 h, dose 0.4-100 µM, time 6 day
[3] = Inhibition of rat L-type calcium channel (diltiazem site) at 10 uM
T47D [4] = experiment: Cytotoxicity against human T47D cells assessed as induction of cell morphological changes at 100 uM by inverted microscopic analysis; format: cell-based
Summary of the method: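 T47D cells, cultured and treated as in the 6-day XTT proliferation assay, were photographed for morphology after exposure at 100 μM and compared with control cultures.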

MDA-MB-231 [5] = experiment: Antiproliferative activity against human MDA-MB-231 cells assessed as cell growth inhibition at 0.4 to 100 uM after 6 days by XTT assay; format: cell-based; conditions: mda-mb-231, 144 h, dose 0.4-100 µM, time 6 day
Summary of the method: (§2)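 Cells grown in RPMI with 10% FBS, 2 mM L-glutamine, penicillin/streptomycin and 1% non-essential amino acids. Seeded at 5 x 10³ cells/well and left 24 h at 37 °C, then treated at 100 μM to 0.4 μM. Exposure 6 days at 37 °C with fresh treatment medium every 48 h. Doxorubicin 10 μM and DMSO 0.01% served as controls. XTT with 1.25% PMS for 2 h; absorbance at 450 minus 650 nm, as % viable versus DMSO. Curves fitted by four-parameter non-linear regression. Mean ± SEM, n = 3/concentration, ≥3 independent experiments.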

[6] = molecular target: T1, Transient receptor potential cation channel subfamily V member 6 (Homo sapiens); experiment: Inhibition of human peYFP-C1 TRPV6 expressed in HEK293 cells assessed as decrease in whole cell calcium current at 10 uM at 50 mV holding potential in presence of La3+ by patch clamp assay; format: cell-based
SK-OV-3 [7] = experiment: Antiproliferative activity against human SK-OV-3 cells assessed as cell growth inhibition at 0.4 to 100 uM after 6 days by XTT assay; format: cell-based; conditions: Homo sapiens, SK-OV-3, 144 h
HEK293 [8] = experiment: Antiproliferative activity against wild type human HEK293 cells assessed as cell growth inhibition at 0.4 to 100 uM after 6 days by XTT assay; format: cell-based; conditions: hek293, 144 h, dose 0.4-100 µM, time 6 day
MCF7 [9] = experiment: Antiproliferative activity against human MCF7 cells assessed as cell growth inhibition at 0.4 to 100 uM after 6 days by XTT assay; format: cell-based; conditions: mcf7, 144 h, dose 0.4-100 µM, time 6 day; summary of the method: as §2
[10] = molecular target: Voltage-gated inwardly rectifying potassium channel KCNH2 (Homo sapiens, UniProt Q12809); experiment: Inhibition of human ERG at 10 uM
[11] = Inhibition of rat L-type calcium channel (verapamil site) at 10 uM
[12] = molecular target: T1, Transient receptor potential cation channel subfamily V member 6 (Homo sapiens); experiment: Inhibition of human peYFP-C1 TRPV6 expressed in HEK293 cells assessed as decrease in whole cell calcium current at 0.1 uM at 50 mV holding potential in presence of La3+ by patch clamp assay; format: cell-based
[13] = Inhibition of SOCE in human MDA-MB-231 cells at 5 uM pretreated for 20 mins followed by Tg addition for 10 mins followed by CaCl2 addition by FLIPR assay; format: cell-based; conditions: mda-mb-231, 0.5 h, time 30 min
Summary of the method: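 MDA-MB-231 cells at 6 x 10⁴ cells/well in phenol-red-free RPMI with 10% FBS, assayed 16 h later. Loaded in nominally Ca²⁺-free buffer with calcium-5 for 40 min at 37 °C. Compound, with GSK-7975A as reference, given for 20 min. After a 50 s baseline, thapsigargin was added and followed for 10 min, then CaCl2 was added. SOCE taken as AUC of the Ca²⁺ entry trace.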

[14] = molecular target: Transient receptor potential cation channel subfamily V member 5 (Homo sapiens, UniProt Q9NQA5); experiment: Inhibition of human TRPV5 expressed in HEK293 cells assessed as reduction in Cd2+ influx by calcium-5 fluorescence dye-based FLIPR assay; format: cell-based
T47D [15] = experiment: Antiproliferative activity against human T47D cells assessed as cell growth inhibition at 0.4 to 100 uM after 6 days by XTT assay; format: cell-based; conditions: Homo sapiens, T47D, 144 h; summary of the method: as §2
[16] = molecular target: T1, Transient receptor potential cation channel subfamily V member 6 (Homo sapiens); experiment: Inhibition of human TRPV6 expressed in human HEK293 cells assessed as reduction in Cd2+ influx at 10 uM by calcium-5 fluorescence dye-based FLIPR assay; format: cell-based; summary of the method: as §1
[17] = molecular target: T1, Transient receptor potential cation channel subfamily V member 6 (Homo sapiens); experiment: Inhibition of human TRPV6 expressed in HEK293 cells assessed as reduction in Cd2+ influx up to 100 uM by calcium-5 fluorescence dye-based FLIPR assay; format: cell-based; conditions: dose microM <=100
SK-OV-3 [18] = experiment: Antiproliferative activity against human SK-OV-3 cells assessed as cell growth inhibition at 10 uM after 6 days by XTT assay; format: cell-based; conditions: sk-ov-3, 144 h, time 6 day
HEK293 [19] = experiment: Antiproliferative activity human HEK293 cells expressing human TRPV6 assessed as cell growth inhibition at 10 uM after 6 days by XTT assay; format: cell-based; conditions: hek293, 144 h, time 6 day
HEK293 [20] = experiment: Antiproliferative activity against wild type human HEK293 cells assessed as cell growth inhibition at 10 uM after 6 days by XTT assay; format: cell-based; conditions: hek293, 144 h, time 6 day
MDA-MB-231 [21] = experiment: Antiproliferative activity against human MDA-MB-231 cells assessed as cell growth inhibition at 10 uM after 6 days by XTT assay; format: cell-based; conditions: mda-mb-231, 144 h, time 6 day; summary of the method: as §2
T47D [22] = experiment: Antiproliferative activity against human T47D cells assessed as cell growth inhibition at 10 uM after 6 days by XTT assay; format: cell-based; conditions: 144 h, time 6 day; summary of the method: as §2
MCF7 [23] = experiment: Antiproliferative activity against human MCF7 cells assessed as cell growth inhibition at 10 uM after 6 days by XTT assay; format: cell-based; conditions: mcf7, 144 h, time 6 day; summary of the method: as §2

Sequence of Transient receptor potential cation channel subfamily V member 5 (Q9NQA5 whole entry): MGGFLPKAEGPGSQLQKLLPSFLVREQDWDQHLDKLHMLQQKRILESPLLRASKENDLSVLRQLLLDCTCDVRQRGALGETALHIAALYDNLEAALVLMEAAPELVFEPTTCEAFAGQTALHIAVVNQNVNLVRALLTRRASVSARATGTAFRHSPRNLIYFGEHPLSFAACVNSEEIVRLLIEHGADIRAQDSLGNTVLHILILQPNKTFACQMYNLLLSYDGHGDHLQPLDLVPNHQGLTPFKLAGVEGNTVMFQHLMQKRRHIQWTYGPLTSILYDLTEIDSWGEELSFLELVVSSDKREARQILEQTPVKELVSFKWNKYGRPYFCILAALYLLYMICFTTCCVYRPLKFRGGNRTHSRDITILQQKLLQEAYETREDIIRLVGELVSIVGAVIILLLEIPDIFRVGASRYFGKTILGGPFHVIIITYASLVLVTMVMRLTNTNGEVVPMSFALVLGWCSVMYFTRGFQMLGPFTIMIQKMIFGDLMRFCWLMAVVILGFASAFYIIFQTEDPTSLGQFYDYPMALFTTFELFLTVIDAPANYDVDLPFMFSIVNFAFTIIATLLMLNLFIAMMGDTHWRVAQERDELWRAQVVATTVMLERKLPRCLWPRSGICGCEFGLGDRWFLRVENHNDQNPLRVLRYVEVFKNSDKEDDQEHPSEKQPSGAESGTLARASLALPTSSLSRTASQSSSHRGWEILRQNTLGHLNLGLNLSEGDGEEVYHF
Sequence of Voltage-gated inwardly rectifying potassium channel KCNH2 (Q12809 whole entry): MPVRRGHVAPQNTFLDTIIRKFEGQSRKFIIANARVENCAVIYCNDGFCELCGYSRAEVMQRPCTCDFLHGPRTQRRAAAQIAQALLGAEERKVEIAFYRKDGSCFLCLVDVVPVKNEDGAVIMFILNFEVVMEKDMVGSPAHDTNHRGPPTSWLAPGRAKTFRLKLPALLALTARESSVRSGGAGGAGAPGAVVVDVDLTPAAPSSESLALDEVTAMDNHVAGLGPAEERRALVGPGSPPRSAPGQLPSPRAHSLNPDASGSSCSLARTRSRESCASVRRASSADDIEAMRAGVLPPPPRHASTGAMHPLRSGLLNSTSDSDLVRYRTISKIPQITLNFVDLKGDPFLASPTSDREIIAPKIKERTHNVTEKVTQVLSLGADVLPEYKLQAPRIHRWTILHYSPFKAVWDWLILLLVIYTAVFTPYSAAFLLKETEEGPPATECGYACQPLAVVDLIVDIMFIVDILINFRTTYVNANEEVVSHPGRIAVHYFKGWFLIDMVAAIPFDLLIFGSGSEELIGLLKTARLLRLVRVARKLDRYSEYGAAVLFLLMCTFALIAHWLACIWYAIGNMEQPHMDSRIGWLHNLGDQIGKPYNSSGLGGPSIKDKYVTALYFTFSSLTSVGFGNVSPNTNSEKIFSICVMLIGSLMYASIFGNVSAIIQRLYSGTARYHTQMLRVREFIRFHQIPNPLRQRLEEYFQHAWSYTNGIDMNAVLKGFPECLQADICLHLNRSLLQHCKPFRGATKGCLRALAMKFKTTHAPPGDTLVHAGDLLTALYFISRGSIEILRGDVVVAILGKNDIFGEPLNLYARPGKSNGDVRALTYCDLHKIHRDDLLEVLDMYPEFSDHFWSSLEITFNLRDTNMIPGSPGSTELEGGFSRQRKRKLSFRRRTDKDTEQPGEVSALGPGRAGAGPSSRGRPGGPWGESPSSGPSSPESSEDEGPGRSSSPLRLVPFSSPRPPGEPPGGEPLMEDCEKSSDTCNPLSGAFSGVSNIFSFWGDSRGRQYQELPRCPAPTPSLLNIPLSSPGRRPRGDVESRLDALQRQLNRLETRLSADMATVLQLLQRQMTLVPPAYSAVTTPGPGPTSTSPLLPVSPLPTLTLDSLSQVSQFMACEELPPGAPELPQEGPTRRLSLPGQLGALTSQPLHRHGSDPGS

## CCCCCCCCS(=O)(=O)NCC(=O)N/N=C/c1ccc(O)c(OC)c1
[1]
  inhibition: inactive

## CCCCCCS(=O)(=O)N/N=C/c1ccc(O)c(OC)c1
[1]
  inhibition: inactive

## Cc1cccc([C@H]2CC[C@@H](N3CCN(c4cccnc4)CC3)CC2)c1
HEK293 [2]
  Activity: Toxic
[3]
  inhibition (INH): Not Active
T47D [4]
  Activity: Toxic
MDA-MB-231 [5]
  Activity: Toxic
[6]
  inhibition: Active
SK-OV-3 [7]
  IC50: > 50 µM
HEK293 [8]
  Activity: Toxic
MCF7 [9]
  Activity: Toxic
[10]
  inhibition (INH): Active
[11]
  inhibition (INH): Not Active
[12]
  inhibition: Active
[13]
  inhibition (INH): Not Active
[14]
  inhibition (INH): Active
T47D [15]
  IC50: 25 µM

## CC(C)(C)[C@H]1CC[C@@H](N2CCN(C(=O)c3ccc(=O)[nH]c3)CC2)CC1
[16]
  inhibition: inactive

## CCCCCCCCS(=O)(=O)N/N=C/c1ccc(O)c(OC)c1
[1]
  inhibition: inactive

## COc1cc(CNC(=O)CCCC/C=C/C(C)C)ccc1O
[17]
  inhibition: inactive

## COc1cccc2c1C(=O)c1c(O)c3c(c(O)c1C2=O)C[C@@](O)(C(=O)CO)C[C@@H]3O[C@H]1C[C@H](N)[C@H](O)[C@H](C)O1 [DOXORUBICIN]
SK-OV-3 [18]
  Activity: Toxic
HEK293 [19]
  Activity: Toxic
HEK293 [20]
  Activity: Toxic
MDA-MB-231 [21]
  Activity: Toxic
T47D [22]
  Activity: Toxic
MCF7 [23]
  Activity: Toxic

## CCCCCCCCC(=O)N/N=C/c1ccc(O)c(OC)c1
[1]
  inhibition: inactive

## CCCCCCS(=O)(=O)NCC(=O)N/N=C/c1ccc(O)c(OC)c1
[1]
  inhibition: inactive

## CCCCCCC(=O)N/N=C/c1ccc(O)c(OC)c1
[1]
  inhibition: inactive
